Fibroblast inh: blocks proliferation of human lung fibroblasts; actives 1.1% (n = 85,000); LL 47 human lung fibroblast viability, ATP luminescence; stronger effect = lower value; AID 719; viability, % at 10 µM;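 active means viability at or below 50% in the single dose screen; inactive means viability above 50%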;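 further: compound exposure lasted 72 h before the ATP readout; 100% = median luminescence of untreated cell-only wells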
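Test system: LL 47 human lung fibroblasts / Quantity: 1,150 cells in each well / Medium: IMEM growth medium with 15% fetal bovine serum / Incubation: 72 h compound exposure at 37 °C after overnight plating / Detection: CellTiter-Glo luminescence measuring cellular ATP / Read-out: % viability versus median cells-only luminescence / Benchmarks: cell-only wells, no compound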
PTEN del growth: growth suppressors of cells with PTEN tumor suppressor deletion; HCT116 PTEN-null viability, CellTiter-Glo, 60 h; stronger effect = lower value; viability, % at 10 µM; actives 1.2% (n = 140,000);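 active means viability at or below a set limit, 4 SD under the median of all tested compounds, cut at about 3.7% in these data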;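 further: PTEN knockout HCT116 line with beta catenin targeted HCT116 as companion control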
HUVEC inhibit: inhibitors of human endothelial cell proliferation | actives 1.1% (n = 86,000) | viability, % at 10 µM (by protocol) | AID 648 | HUVEC proliferation, CellTiter-Glo luminescence, 72 h; stronger effect = lower value;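 active means viability at or below 30%; inactive means viability above 30%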;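 further: 100% = median luminescence of DMSO-only cell control wells on each plate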
H69AR inhibit: blocks growth of human H69AR lung tumor cells; H69AR lung tumor viability, ATP luminescence, 72 h; stronger effect = lower value; viability, % at 10 µM; actives 6% (n = 85,000);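 active means viability at or below 40%; inactive means viability above 40%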;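 further: multidrug resistant small cell line overexpressing MRP-1 efflux transporter; 100% = mean luminescence of untreated control wells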
HCT116 bCat-KO: beta-catenin-lacking colon tumor cell growth suppression; HCT116 beta-catenin knockout viability, CellTiter-Glo, 60 h; stronger effect = lower value; viability, % at 10 µM; actives 1.5% (n = 140,000);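 active means viability at or under a set limit, the compound median less 4 SD, cut at about 6% in these data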;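 further: 0% = Hyamine 1622 control at 20 µM and 100% = untreated cell control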
Starred values were filed as active, the others as inactive; . = no result shown. This excerpt belongs to a sample that is enriched for hits.

SMILES	Fibroblast inh	PTEN del growth	HUVEC inhibit	H69AR inhibit	HCT116 bCat-KO
CCOc1ccccc1-c1cc(-c2ccc(OC)cc2)nc2c1c(=O)n(C)c(=O)n2C	94	.	84	21*	.
CC(C)CC1NC(=S)N(Cc2ccccc2)C1=O (configuration not stated)	.	11	.	.	11
O=C(CSc1ccccc1C(=O)NCc1ccccc1)NC12CC3CC(CC(C3)C1)C2	.	67	.	.	84
COc1ccc(/C=N/n2cc(-c3ccc(OC)cc3)nc2N)cc1	94	81	84	25*	64
O=[N+]([O-])c1ccc(COc2ccc(-c3[nH]ncc3-c3ccccc3)c(O)c2)cc1	.	48	.	.	59
Cc1cc(C)n(C(=O)c2sc3cc(F)ccc3c2Cl)n1	.	96	.	.	89
CCC(=O)Nc1ccc(/C(C)=N/NC(=O)c2c(Br)c(C)nn2C)cc1	.	66	.	.	67
CC(C)N1C/C(=C/c2ccsc2)C(=O)/C(=C/c2ccsc2)C1	.	1.5*	.	.	2.6*
CC(=O)O[C@@H]1C[C@H]2C(C)(C)C(=O)C=C[C@]2(C)[C@H]2CC[C@@]3(C)[C@H](c4ccoc4)OC(=O)[C@H]4O[C@]43[C@@]21C	.	4	.	.	3.9*
COc1cccc(C(=O)Oc2c(CN3CCOCC3)cc(Cl)c3cccnc23)c1	6.5*	1.4*	72	1.5*	1.6*
COc1cccc(CSc2nnc(-c3ccco3)n2C)c1	.	107	100	87	109
CCc1ccc(OCCOCC(O)CN(CCO)CCO)cc1 (configuration not stated)	.	103	.	.	100
Cc1ccc(C(C(=O)NCc2ccccc2)N(C(=O)c2csnn2)c2cccc3ccccc23)o1 (configuration not stated)	95	72	95	62	81
Cc1cc(OCC(=O)O/N=C(\N)c2ccccc2)ccc1Br	.	89	.	.	85
CCOC(=O)c1cccc2c1-c1ccccc1/C2=N/O	89	95	14*	28*	100
O=C(COC(=O)C1CC2C=CC1C2)Nc1cccc(S(=O)(=O)N2CCCCCC2)c1 (configuration not stated)	.	78	.	.	81
CCC(C)(C)NC(=O)C(c1ccccc1)N(Cc1cccs1)C(=O)Cn1nnc2ccccc21 (configuration not stated)	107	.	97	65	.
Cc1cc(C)nc(NN=C(c2ccccc2)c2ccccc2)n1	.	34	.	.	17
CC1CC(C)(C)Nc2ccc(OC(=O)c3ccco3)cc21 (configuration not stated)	1.7*	0.7*	5.7*	1.1*	0.8*
COc1cc(/C=C/C(=O)O)cc(S(=O)(=O)Nc2cccc(SC)c2)c1OC	.	98	.	.	100
Cc1sc(NC(=O)CN(Cc2ccc(F)cc2)C(=O)C(C)(C)C)c(C(N)=O)c1C	.	94	.	.	86
Cc1ccc(N(CC(=O)N2CCc3ccccc32)S(=O)(=O)c2cccs2)cc1	80	91	89	86	86
CC1=C(C(=O)Nc2ccccc2C)C(c2ccc(C)o2)n2c(s/c(=C/c3ccccc3)c2=O)=N1 (configuration not stated)	75	46	66	42	1.1*
Cc1cccc(-n2ncc3c(NCc4cccs4)ncnc32)c1	94	66	64	42	76
C=C(C)COc1ccc(-c2[nH]ncc2-c2ccccc2)c(O)c1	94	63	38	39*	73
SMILES	Fibroblast inh	PTEN del growth	HUVEC inhibit	H69AR inhibit	HCT116 bCat-KO
Cc1c(C#N)c(N=CN(C)C)c(C(=O)c2ccc(Br)cc2)n1-c1ccc(Cl)cc1	76	55	80	74	62
CN1/C(=C/C(=O)c2nc(S(C)(=O)=O)ncc2Cl)C(C)(C)c2ccccc21	19*	2.6*	24	0.6*	2.0*
CCOC(=O)c1cnc2c(N=Nc3cccc(Cl)c3)c(N)nn2c1N	.	2.5*	.	.	3.4*
Cc1ccnc2ccc(-c3nc4ccccc4o3)cc12	73	64	30*	60	58
COc1ccc(CCn2c(-c3ccco3)nc3ccccc3c2=O)cc1OC	105	26	68	39*	24
Cc1cc(N)n2ncc(-c3cccc(Br)c3)c2n1	66	80	46	26*	71
c1ccc(Cn2c(-c3cncs3)nc3ccccc32)cc1	95	79	111	93	88
CC(C)(C)NS(=O)(=O)c1cc(C(=O)Nc2sccc2C#N)ccc1Cl	.	86	.	.	83
C[C@H]1CC[C@H]2C(=O)N3[C@H](c4ccccc4Br)[C@@H](C)CC[C@H]3C(=O)N2[C@@H]1c1ccccc1Br	.	3.0*	.	.	2.3*
CCc1nnc(NC(=O)CSc2nc3cccnc3n2C2CCCCC2)s1	83	77	73	82	75
O=C(NCCC1=CCCCC1)c1coc(=O)c(Br)c1	.	1.0*	.	.	1.1*
CCOC(=O)C1=C(CSc2nc(CC)c(C)cc2C#N)OC(N)=C(C#N)C1c1ccccc1 (configuration not stated)	78	49	78	28*	29
COc1ccccc1-c1nn2c(-c3ccc(C(C)(C)C)cc3)nnc2s1	95	.	25*	94	.
Cc1ccc(OCC(=O)Nc2ccc(-c3nc4ncccc4o3)cc2)c(C)c1	97	103	71	33*	101
CC1(C)C(C=C(Cl)Cl)C1C(=O)Nc1ccc([N+](=O)[O-])cc1 (configuration not stated)	.	2.4*	.	.	3.9*
CCOc1ccc(OCc2cccc(C(=O)Nc3ccc(CN4CCCCC4)cc3)c2)cc1	.	1.9*	.	.	1.5*
Cc1ccc(CNC(=O)c2oc3ccc(S(=O)(=O)N4CCOCC4)cc3c2C)cc1	97	74	85	31*	81
Cc1ccc2c(c1)c1c3n2CCN=C3CCC1	98	85	83	92	94
Cc1onc(-c2ccccc2)c1C(=O)Nc1cc(C(F)(F)F)ccc1N1CCOCC1	48*	13	39	23*	13
O=S(=O)(CCOc1ccccc1)c1nc2ccccc2[nH]1	85	30	78	0.3*	13
COc1ccc(/C=N/n2cc(-c3ccccc3)nc2N)cc1	82	36	59	18*	35
c1ccc(-c2nnc(-c3ccccn3)nn2)nc1	100	.	80	44	.
CCOc1cc(/C=N/O)cc(Br)c1OCC	97	90	78	67	96
c1nc(N2CCNCC2)c2sc3nc(N4CCOCC4)c4c(c3c2n1)CCC4	4.0*	.	72	7.9*	.
Cc1cccc(-n2ncc3c(NCCN4CCOCC4)ncnc32)c1	94	90	88	80	77
SMILES	Fibroblast inh	PTEN del growth	HUVEC inhibit	H69AR inhibit	HCT116 bCat-KO
N#C/C(=C\c1ccc(N2CCOCC2)o1)c1nc2ccccc2[nH]1	83	60	57	20*	58
Cc1ccccc1OCCSCc1nc2ccccc2[nH]1	.	76	.	.	77
Cc1cnc(NC(=O)c2cc3c(C)nn(-c4ccccc4)c3s2)s1	62	40	64	26*	61
COCCN(C(=O)Cc1cccs1)C(C(=O)NCc1ccc(OC)cc1)c1ccc(C)cc1 (configuration not stated)	.	77	.	.	72
COc1ccc(-c2cc(C(=O)Nc3nc4c(C)cccc4s3)c3ccccc3n2)cc1OC	.	62	.	.	72
NC1=NC2(CCC(c3ccccc3)CC2)n2c(nc3ccccc32)N1 (configuration not stated)	87	7	62	8.7*	12
O=C(c1ccc(Cl)cc1)c1ccc(CN2C(=O)c3ccccc3C2=O)o1	103	101	96	92	92

Assay outcomes (PubChem BioAssay)
